Assay results reported in ChEMBL document CHEMBL4616588, “High content phenotypic screening identifies serotonin receptor modulators with selective activity upon breast cancer cell cycle and cytokine signaling pathways” (Bioorg Med Chem, 2020).
pEC50: −log10 of the molar value. The source made the active and inactive calls. The calls are words filed in the database; no cut-off is given here.

Columns and labels:
[1] = system: T47D; assay: Induction of morphological changes in human T47D cells at 10 uM incubated for 48 hrs by Hoechst 33342, SYTO14, Phalloidin-594, Wheat germ agglutinin-594, Concavalin-488, MitoTracker DeepRed staining based wide field fluorescent microscopic method; format: functional, cell-based
Summary of the method: (§1)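 Parental HCC1954 or T47D cells were seeded at 3000 cells/well in 96-well or 1500 cells/well in 384-well optical imaging plates and grown 24 h. Compounds were given for 48 h at up to 10 μM, with 0.1% DMSO and 0.3 μM staurosporine controls. Cells were fixed in 4% paraformaldehyde for 30 min at RT, then Cell Painting stained for 30 min in the dark […]. Imaging used wide-field fluorescence, and nuclei were segmented from the Hoechst channel and counted.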

[2] = system: T47D; assay: Antiproliferative activity against human T47D cells assessed reduction in cell number at 10 uM incubated for 72 hrs by Alamar blue assay; format: functional, cell-based
Summary of the method: (§2)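 Parental cells in DMEM with 10% FBS and 2 mM L-glutamine at 37 °C, 5% CO2. Seeded in 96-well plates at a line-optimized density (HCC1954 and T47D, 3000 cells/well) and grown 24 h before treatment. Compounds were incubated 72 h, with 0.1% DMSO (v/v) controls. Alamar Blue was added at 10% v/v for 3 h. Fluorescence was read at ex 540/em 590 nm and normalized to plate DMSO wells.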

[3] = system: HCC1954; assay: Induction of morphological changes in human HCC1954 cells at 10 uM incubated for 48 hrs by Hoechst 33342, SYTO14, Phalloidin-594, Wheat germ agglutinin-594, Concavalin-488, MitoTracker DeepRed staining based wide field fluorescent microscopic method; format: functional, cell-based; summary of the method: as §1
[4] = system: HCC1954; assay: Antiproliferative activity against human HCC1954 cells assessed as reduction in cell number at 10 uM incubated for 72 hrs Alamar blue assay; format: functional, cell-based; summary of the method: as §2
[5] = system: T47D; assay: Induction of morphological changes in human T47D cells assessed as number of nuclei incubated for 48 hrs by Hoechst 33342, SYTO14, Phalloidin-594, Wheat germ agglutinin-594, Concavalin-488, MitoTracker DeepRed staining based wide field fluorescent microscopic method; format: functional, cell-based; summary of the method: as §1
[6] = system: T47D; assay: Antiproliferative activity against human T47D cells assessed as cell viability incubated for 72 hrs Alamar blue assay; format: functional, cell-based; summary of the method: as §2
[7] = system: HCC1954; assay: Induction of morphological changes in human HCC1954 cells assessed as number of nuclei incubated for 48 hrs by Hoechst 33342, SYTO14, Phalloidin-594, Wheat germ agglutinin-594, Concavalin-488, MitoTracker DeepRed staining based wide field fluorescent microscopic method; format: functional, cell-based; conditions: HCC1954, 48 h; summary of the method: as §1
[8] = system: HCC1954; assay: Antiproliferative activity against human HCC1954 cells assessed as cell viability incubated for 72 hrs Alamar blue assay; format: functional, cell-based; conditions: HCC1954, 72 h; summary of the method: as §2
[9] = system: T47D; assay: Antiproliferative activity against human T47D cells assessed reduction in cell number at 1 uM incubated for 72 hrs by Alamar blue assay; format: functional, cell-based; summary of the method: as §2
[10] = system: HCC1954; assay: Antiproliferative activity against human HCC1954 cells assessed as reduction in cell number at 1 uM incubated for 72 hrs Alamar blue assay; format: functional, cell-based; summary of the method: as §2
[11] = system: T47D; assay: Induction of cell cycle arrest in human T47D cells assessed as downregulation in CCND1 RNA incubated for 24 hrs; format: functional, cell-based
Summary of the method: (§3)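 T47D cells were seeded in 6-well plates for 24 h, then drug-treated for 24 h. RNA was extracted with on-column DNase digestion and checked by A260/A280, and concentrations were normalized. 100 ng RNA was run on the nCounter PanCancer Pathways Panel. Data were normalized per NanoString protocol, and the advanced analysis module calculated differential ratios against DMSO.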

[12] = system: T47D; assay: Induction of cell cycle arrest in human T47D cells assessed as downregulation in CCNE2 RNA incubated for 24 hrs; format: functional, cell-based; summary of the method: as §3
[13] = system: T47D; assay: Induction of cell cycle arrest in human T47D cells assessed as downregulation in CCNA2 RNA incubated for 24 hrs; format: functional, cell-based; summary of the method: as §3
[14] = system: T47D; assay: Effect on cell cycle pathway in human T47D cells assessed as fold enrichment in cell cycle genes incubated for 24 hrs relative to control; format: functional; summary of the method: as §3
[15] = system: T47D; assay: Effect on cell cycle pathway in human T47D cells assessed as fold enrichment in mitotic genes incubated for 24 hrs relative to control; format: functional; summary of the method: as §3
[16] = system: T47D; assay: Effect on cell cycle pathway in human T47D cells assessed as fold enrichment in G1/S transition genes incubated for 24 hrs relative to control; format: functional; summary of the method: as §3
[17] = system: T47D; assay: Effect on cell cycle pathway in human T47D cells assessed as fold enrichment in cell cycle checkpoint genes incubated for 24 hrs relative to control; format: functional; summary of the method: as §3
[18] = system: T47D; assay: Effect on cell cycle pathway in human T47D cells assessed as fold enrichment in S Phase genes incubated for 24 hrs relative to control; format: functional; summary of the method: as §3
[19] = system: T47D; assay: Effect on TNFR1 pathway in human T47D cells assessed as fold enrichment in TNFR1-induced proapoptotic signaling incubated for 24 hrs relative to control; format: functional; summary of the method: as §3
[20] = system: T47D; assay: Effect on TNFR1 pathway in human T47D cells assessed as fold enrichment in AP1 family of transcription factors incubated for 24 hrs relative to control; format: functional; summary of the method: as §3
[21] = system: T47D; assay: Effect on TNFR1 pathway in human T47D cells assessed as fold enrichment in MAPK targets/nuclear events mediated by MAP kinases incubated for 24 hrs relative to control; format: functional; summary of the method: as §3
[22] = system: T47D; assay: Effect on TNFR1 pathway in human T47D cells assessed as fold enrichment in RAF-independent MAPK1/3 activation genes incubated for 24 hrs relative to control; format: functional; summary of the method: as §3
[23] = system: T47D; assay: Effect on TNFR1 pathway in human T47D cells assessed as fold enrichment in MAP kinase activation genes incubated for 24 hrs relative to control; format: functional; summary of the method: as §3

| SMILES | Activity [1] | Activity [2] | Activity [3] | Activity [4] | pEC50 [5] | pEC50 [6] | pEC50 [7] | pEC50 [8] | Activity [9] | Activity [10] | further results |
| --- | --- | --- | --- | --- | --- | --- | --- | --- | --- | --- | --- |
| CNCCCC1c2ccccc2C=Cc2ccccc21 [PROTRIPTYLINE] | Active | Active | inactive | inactive | 5.11 | < 5.00 | < 5.00 | < 5.00 | inactive | inactive |  |
| CN(C)CCCN1c2ccccc2Sc2ccc(C(F)(F)F)cc21 [TRIFLUPROMAZINE] | Active | Active | inactive | inactive | 5.27 | 5.07 | < 5.00 | < 5.00 | inactive | inactive | Activity [11]: Active; Activity [12]: Active; Activity [13]: Active; fold change (FC) [14]: 7.33; fold change (FC) [15]: 7.55; fold change (FC) [16]: 11.45; fold change (FC) [17]: 11.45; fold change (FC) [18]: 10.15; fold change (FC) [19]: 17.4; fold change (FC) [20]: 14.91; fold change (FC) [21]: 1.015; fold change (FC) [22]: 6.96; fold change (FC) [23]: 6.02 |
